# Experimental data from ChEMBL document CHEMBL1933024, “In vitro antibacterial activity of sphaeropsidins and chemical derivatives toward Xanthomonas oryzae pv. oryzae, the causal agent of rice bacterial blight” (2011).
# Active and inactive are the calls of the source. The calls are words filed in the database; no cut-off is given here.
# Assays:
# Type in all cases: functional
# [1] = test system: Xanthomonas oryzae pv. oryzae; assay: Antibacterial activity against Xanthomonas oryzae pv. oryzae XKK.12 assessed as growth inhibition at 5.6 X 10^-3 M measured after 1 to 2 days
# Outline: (§1)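 Agar well diffusion. Each pathogen culture was mixed with top agar (PSA, KB or LB; 0.75% w/v agar) at 45 °C, 50 µL culture per 10 mL, and poured over LB plates bearing wells. Compound (25 or 100 µg in 50 µL DMSO) was added to the wells; 50 µL DMSO served as negative control. Plates were incubated at 30 °C for 1–2 days. The inhibition zone was measured in mm, including the 4 mm well. Three repeats, SD.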
# [2] = test system: Xanthomonas oryzae pv. oryzae; assay: Antibacterial activity against Xanthomonas oryzae pv. oryzae XKK.12 assessed as growth inhibition at 1.4 X 10^-3 M measured after 1 to 2 days; outline: as §1
# [3] = test system: Burkholderia glumae; assay: Antibacterial activity against Burkholderia glumae AU6208 assessed as growth inhibition at 25 to 100 ug measured after 1 to 2 days; outline: as §1
# [4] = test system: Pseudomonas fuscovaginae; assay: Antibacterial activity against Pseudomonas fuscovaginae UPB0736 assessed as growth inhibition at 25 to 100 ug measured after 1 to 2 days; outline: as §1
# [5] = test system: Xanthomonas oryzae pv. oryzae; assay: Antibacterial activity against Xanthomonas oryzae pv. oryzae XKK.12 assessed as growth inhibition at 5.7 X 10^-3 M measured after 1 to 2 days; conditions: read-out: IZ; outline: as §1
# [6] = test system: Xanthomonas oryzae pv. oryzae; assay: Antibacterial activity against Xanthomonas oryzae pv. oryzae XKK.12 assessed as growth inhibition at 6 X 10^-3 M measured after 1 to 2 days; conditions: for zone of inhibition at 6000 µM: read-out: IZ; outline: as §1
# [7] = test system: Xanthomonas oryzae pv. oryzae; assay: Antibacterial activity against Xanthomonas oryzae pv. oryzae XKK.12 assessed as growth inhibition at 1.5 X 10^-3 M measured after 1 to 2 days; outline: as §1
# [8] = test system: Xanthomonas oryzae pv. oryzae; assay: Antibacterial activity against Xanthomonas oryzae pv. oryzae XKK.12 assessed as growth inhibition at 5.2 X 10^-3 measured after 1 to 2 days relative to ampicillin
# [9] = test system: Xanthomonas oryzae pv. oryzae; assay: Antibacterial activity against Xanthomonas oryzae pv. oryzae XKK.12 assessed as growth inhibition at 1.3 X 10^-3 M measured after 1 to 2 days; outline: as §1
# [10] = test system: Xanthomonas oryzae pv. oryzae; assay: Antibacterial activity against Xanthomonas oryzae pv. oryzae XKK.12 assessed as growth inhibition at 5.2 X 10^-3 M measured after 1 to 2 days; outline: as §1
# [11] = test system: Xanthomonas oryzae pv. oryzae; assay: Bacteriostatic activity against Xanthomonas oryzae pv. oryzae XKK.12 assessed as growth inhibition at 0.5 to 1.5 X 10^-4 M measured after 1 to 2 days
# [12] = test system: Xanthomonas oryzae pv. oryzae; assay: Bactericidal activity against Xanthomonas oryzae pv. oryzae XKK.12 assessed as growth inhibition at 0.5 to 1.5 X 10^-4 M measured after 6 to 24 hrs
# [13] = test system: Xanthomonas oryzae pv. oryzae; assay: Antibacterial activity against Xanthomonas oryzae pv. oryzae XKK.12 assessed as growth inhibition at 6 X 10^-3 measured after 1 to 2 days relative to ampicillin
# [14] = test system: Xanthomonas oryzae pv. oryzae; assay: Antibacterial activity against Xanthomonas oryzae pv. oryzae XKK.12 assessed as growth inhibition at 1.0 X 10^-3 M measured after 1 to 2 days; outline: as §1
# [15] = test system: Xanthomonas oryzae pv. oryzae; assay: Antibacterial activity against Xanthomonas oryzae pv. oryzae XKK.12 assessed as growth inhibition at 4 X 10^-3 M measured after 1 to 2 days; outline: as §1
# [16] = test system: Xanthomonas oryzae pv. oryzae; assay: Antibacterial activity against Xanthomonas oryzae pv. oryzae XKK.12 assessed as growth inhibition at 25 to 100 ug measured after 1 to 2 days; outline: as §1
# [17] = test system: Xanthomonas oryzae pv. oryzae; assay: Bactericidal activity against Xanthomonas oryzae pv. oryzae XKK.12 assessed as decrease in survival rate at 0.5 to 1.5 X 10^-4 M measured after 6 to 24 hrs
# [18] = test system: Xanthomonas oryzae pv. oryzae; assay: Antibacterial activity against Xanthomonas oryzae pv. oryzae XKK.12 assessed as growth inhibition at 2 X 10^-3 measured after 1 to 2 days relative to ampicillin
# [19] = test system: Xanthomonas oryzae pv. oryzae; assay: Antibacterial activity against Xanthomonas oryzae pv. oryzae XKK.12 assessed as growth inhibition at 2 X 10^-3 M measured after 1 to 2 days; conditions: read-out: IZ; outline: as §1
# [20] = test system: Xanthomonas oryzae pv. oryzae; assay: Antibacterial activity against Xanthomonas oryzae pv. oryzae XKK.12 assessed as growth inhibition at 0.5 X 10^-3 M measured after 1 to 2 days; outline: as §1
structure (smiles),measurement,setting,value
C=C[C@@]1(C)CC[C@@]2(O)C(=C1C)C(=O)C(=O)[C@H]1C(C)(C)CCC[C@@]12C(=O)OC,inhibition zone (IZ),[1],inactive
same,inhibition zone (IZ),[2],inactive
same,Activity,[3],inactive
same,Activity,[4],inactive
CC1(C)S[C@@H]2[C@H](NC(=O)[C@H](N)c3ccccc3)C(=O)N2[C@H]1C(=O)O [AMPICILLIN],zone of inhibition at 5700 µM,[5],52 mm
C=C[C@]1(C)C=C2[C@@H](O)[C@@]3(O)OC(=O)[C@@]4(CCCC(C)(C)[C@H]34)[C@@]2(O)CC1,inhibition zone (IZ),[6],inactive
same,inhibition zone (IZ),[7],inactive
same,Activity,[3],inactive
same,Activity,[4],inactive
C=C[C@]1(C)C=C2C(=O)[C@@]3(OC(C)=O)OC(=O)[C@@]4(CCCC(C)(C)[C@H]34)[C@@]2(O)CC1,inhibition (INH),[8],39.8%
same,zone of inhibition at 1300 µM,[9]; read-out: IZ,15.8 mm
same,zone of inhibition at 5200 µM,[10]; read-out: IZ,20.7 mm
same,Activity,[3],inactive
same,Activity,[11],Active
same,Activity,[12],Active
same,Activity,[4],inactive
CC[C@]1(C)C=C2C(=O)[C@@]3(O)OC(=O)[C@@]4(CCCC(C)(C)[C@H]34)[C@@]2(O)CC1,growth inhibition (GI),[13],22.3%
same,zone of inhibition at 6000 µM,[6],11.6 mm
same,inhibition zone (IZ),[7],inactive
same,Activity,[3],inactive
same,Activity,[11],Active
same,Activity,[4],inactive
CC[C@]1(C)C=C2[C@@H](OC(C)=O)[C@@]3(O)OC(=O)[C@@]4(CCCC(C)(C)[C@H]34)[C@@]2(O)CC1,inhibition zone (IZ),[9],inactive
same,inhibition zone (IZ),[10],inactive
same,Activity,[3],inactive
same,Activity,[4],inactive
C=C[C@]1(C)C=C2[C@@H](OC(C)=O)[C@@]3(O)OC(=O)[C@@]4(CCCC(C)(C)[C@H]34)[C@@]2(O)CC1,inhibition zone (IZ),[14],inactive
same,Activity,[3],inactive
same,inhibition zone (IZ),[15],inactive
same,Activity,[4],inactive
C=C[C@]1(C)C=C2C(=O)C[C@H]3C(C)(C)CCC[C@]3(C(=O)OC)[C@@]2(O)CC1,inhibition zone (IZ),[6],inactive
same,inhibition zone (IZ),[7],inactive
same,Activity,[3],inactive
same,Activity,[4],inactive
CC[C@]1(C)C=C2[C@@H](O)[C@@]3(O)OC(=O)[C@@]4(CCCC(C)(C)[C@H]34)[C@@]2(O)CC1,zone of inhibition at 6000 µM,[6],8.9 mm
same,inhibition zone (IZ),[7],inactive
same,Activity,[3],inactive
same,Activity,[11],inactive
same,Activity,[4],inactive
C=C[C@]1(C)C=C2C(=O)C[C@H]3C(C)(C)CCC[C@]3(C(=O)O)[C@@]2(O)CC1,inhibition zone (IZ),[6],inactive
same,inhibition zone (IZ),[7],inactive
same,Activity,[3],inactive
same,Activity,[4],inactive
C=C[C@]1(C)C=C2C3(CO3)C(=O)[C@H]3C(C)(C)CCC[C@]3(C(=O)OC)[C@@]2(O)CC1 (some centres undefined),inhibition zone (IZ),[9],inactive
same,inhibition zone (IZ),[10],inactive
same,Activity,[3],inactive
same,Activity,[4],inactive
C=C[C@@]1(C)CC[C@]2(O)[C@@]3(C(=O)OC)CCCC(C)(C)[C@@H]3C(=O)C(=O)[C@@]23C[C@@H]13,inhibition zone (IZ),[9],inactive
same,inhibition zone (IZ),[10],inactive
same,Activity,[3],inactive
same,Activity,[4],inactive
C=C[C@]1(C)C=C2[C@@H](O)C[C@H]3C(C)(C)CCC[C@]3(C(=O)O)[C@@]2(O)CC1,inhibition zone (IZ),[6],inactive
same,inhibition zone (IZ),[7],inactive
same,Activity,[3],inactive
same,Activity,[4],inactive
C=C[C@]1(C)C=C2C3(CO3)C(=O)[C@H]3C(C)(C)CCC[C@]3(C(=O)OC)[C@@]2(OC)CC1 (some centres undefined),inhibition zone (IZ),[9],inactive
same,inhibition zone (IZ),[10],inactive
same,Activity,[3],inactive
same,Activity,[4],inactive
C=C[C@]1(C)C=C2C(=O)[C@@]3(O)OC(=O)[C@@]4(CCCC(C)(C)[C@H]34)[C@@]2(O)CC1 [SPHAEROPSIDIN A],growth inhibition (GI),[13],49%
same,Activity,[16],Active
same,zone of inhibition at 6000 µM,[6],25.5 mm
same,zone of inhibition at 1500 µM,[7]; read-out: IZ,18.3 mm
same,Activity,[17],Active
same,Activity,[12],Active
C=C[C@]1(C)C=C(C=O)[C@@]2(CC1)OC(=O)[C@H]1C(C)(C)CCC[C@@]12C(=O)O,inhibition zone (IZ),[6],inactive
same,inhibition zone (IZ),[7],inactive
same,Activity,[3],inactive
same,Activity,[4],inactive
C=C[C@]1(C)C=C2[C@@H](O)C(=O)[C@H]3C(C)(C)CCC[C@]3(C(=O)OC)[C@@]2(O)CC1,inhibition zone (IZ),[1],inactive
same,inhibition zone (IZ),[2],inactive
same,Activity,[3],inactive
same,Activity,[4],inactive
C=C[C@@]1(C)CCC2=C(C(=O)[C@@]3(OC(C)=O)OC(=O)[C@@]24CCCC(C)(C)[C@H]34)C1OC(C)=O (some centres undefined),inhibition (INH),[18],29.4%
same,zone of inhibition at 2000 µM,[19],15.3 mm
same,Activity,[3],inactive
same,inhibition zone (IZ),[20],inactive
same,Activity,[11],Active
same,Activity,[4],inactive
